In ChEMBL document CHEMBL4014261, “Design, Synthesis, and Antimicrobial Evaluation of a Novel Bone-Targeting Bisphosphonate-Ciprofloxacin Conjugate for the Treatment of Osteomyelitis Biofilms” (J Med Chem, 2017):
Converted amounts (≈) assume the structure as drawn. The source made the active and inactive calls. The rule behind the calls is not given here.

What was measured:
Staphylococcus aureus [1] = assay: Antibiofilm activity against Staphylococcus aureus ATCC 6538 assessed as reduction in bacterial adherence to HA at 0.24 to 7.8 ug/ml pretreated with HA for 24 hrs followed by organism inoculation measured after 24 hrs; type: functional
Outline: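 HA spherules (final 10 mg/mL) in TSB were preincubated 24 h at 37 °C with shaking with compound (final 0.12–250 mg/L), then pelleted and the supernatant discarded. They were inoculated with 1 mL S. aureus at 10^5 CFU/mL. A580 was read at 0 and 24 h (37 °C, shaking) against controls without spherules and spherules without compound; spherules were also plated for CFU.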

Staphylococcus aureus [2] = assay: Antibiofilm activity against Staphylococcus aureus ATCC 6538 assessed as CFU counts at 1 ug/mL pretreated with HA for 24 hrs followed by organism inoculation measured after 24 hrs (reference value: 4.5 x 10^10CFU); type: functional
Outline: (§1)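 HA discs were soaked 24 h at 37 °C in 2 mL compound solution, with DMSO or phosphate-buffer controls, then rinsed 3× with sterile water. Discs were inoculated with 2 mL of 0.5 McFarland S. aureus ATCC 6538 for biofilm formation. Biofilm CFU were counted after 24 h growth.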

Hydroxyapatite = assay: Binding affinity to Hydroxyapatite at 1.95 to 250 ug/mL up to 24 hrs by spectroscopic analysis
Outline: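 HA spherules (final 10 mg/mL) in TSB were mixed with compound (final 0.24–250 mg/L). Absorbance at 275 nm was read at 0 h and after 24 h at 37 °C with shaking, and relative compound concentration was derived by comparing the two readings.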

Staphylococcus aureus [3] = assay: Bactericidal activity against methicillin-susceptible Staphylococcus aureus ATCC 6538 planktonic cells assessed as reduction in bacterial growth at 15.6 ug/ml after 24 hrs by time kill assay; set-up: scale not given: the % may be the effect or the level left
Staphylococcus aureus [4] = assay: Antibacterial activity against methicillin-sensitive Staphylococcus aureus isolate 3 planktonic cells after 24 hrs by microdilution assay; type: functional; settings: isolate 3, 24 h
Outline: (§2)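 Planktonic cells at 1 × 10^5 CFU/mL were exposed to compound, and A580 was read at 0 h and after 24 h at 37 °C with shaking. Controls were medium plus microbes, with 1% (v/v) DMSO where the solvent was used. Relative cell number was calculated against the control. Results were confirmed by subculture in fresh medium (48 h, 37 °C) and plating. Conjugate concentrations were expressed as parent-antibiotic equivalents.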

[5] = tested on: Aggregatibacter actinomycetemcomitans; assay: Antibiofilm activity against Aggregatibacter actinomycetemcomitans D7S-5 using hydroxyapatite as substrate at >15 ug/mL after 24 hrs; type: functional
Staphylococcus aureus [6] = assay: Antibiofilm activity against Staphylococcus aureus ATCC 6538 assessed as CFU counts at 25 ug/mL pretreated with HA for 24 hrs followed by organism inoculation measured after 24 hrs (reference value: 4.5 x 10^10CFU); type: functional; outline: as §1
[7] = tested on: Aggregatibacter actinomycetemcomitans; assay: Antibiofilm activity against Aggregatibacter actinomycetemcomitans infected in jawbone peri-implant osteomyelitis Sprague-Dawley rat model assessed as mean CFU count/gram at 0.3 mg/kg, ip administered 3 times per week measured after 1 week post pharmacotherapy; type: functional, organism-based
Outline: (§3)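 Rats carried two titanium implants each, preinoculated with A. actinomycetemcomitans D7S-1 biofilm (10^9 CFU), placed bilaterally in palatal bone. One week after surgery, randomized groups received i.p. doses in sterile saline; the negative control was endotoxin-free saline. One week after treatment, 1 cm² peri-implant tissue and bone were homogenized in 0.5% saponin, serially diluted 10-fold and spread-plated on modified TSB (37 °C, 5% CO2, 48 h). Read-out was CFU/g and mean log10 reduction; analysts were blinded.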

Staphylococcus aureus [8] = assay: Antibacterial activity against methicillin-sensitive Staphylococcus aureus isolate 6 planktonic cells after 24 hrs by microdilution assay; type: functional; settings: isolate 6, 24 h; outline: as §2
Staphylococcus aureus [9] = assay: Antibacterial activity against methicillin-sensitive Staphylococcus aureus isolate 4 planktonic cells after 24 hrs by microdilution assay; type: functional; settings: isolate 4, 24 h; outline: as §2
Staphylococcus aureus [10] = assay: Antibacterial activity against methicillin-sensitive Staphylococcus aureus isolate 1 planktonic cells after 24 hrs by microdilution assay; type: functional; settings: isolate 1, 24 h; outline: as §2
Staphylococcus aureus [11] = assay: Antibiofilm activity against Staphylococcus aureus ATCC 6538 assessed as CFU counts at 200 ug/mL pretreated with HA for 24 hrs followed by organism inoculation measured after 24 hrs (reference value: 4.5 x 10^10CFU); type: functional
Staphylococcus aureus [12] = assay: Antibacterial activity against methicillin-sensitive Staphylococcus aureus isolate 5 planktonic cells after 24 hrs by microdilution assay; type: functional; settings: isolate 5, 24 h; outline: as §2
Rattus norvegicus [13] = assay: Toxicity in jawbone peri-implant osteomyelitis Sprague-Dawley rat model infected with Aggregatibacter actinomycetemcomitans assessed as signs of gross tolerability at 0.3 mg/kg, ip administered 3 times per week measured after 1 week post pharmacotherapy; type: organism-based; settings: in vivo, 168 h
Outline: (§4)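 Rats bearing infected palatal implants received i.p. dosing in sterile saline. They were observed during therapy for cutaneous injection-site reactions, inflammation and gross tolerability issues, and were euthanized one week after pharmacotherapy.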

Staphylococcus aureus [14] = assay: Antibacterial activity against methicillin-sensitive Staphylococcus aureus ATCC 6538 planktonic cells at pH 5 after 24 hrs by microdilution method; type: functional; settings: ATCC 6538, 24 h
Outline: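 Planktonic ATCC 6538 was tested by microdilution in medium adjusted to pH 5 or pH 7.4 with KOH or HCl, with pH checked by universal indicator. MIC50 was determined at each pH.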

Rattus norvegicus [15] = assay: Toxicity in jawbone peri-implant osteomyelitis Sprague-Dawley rat model infected with Aggregatibacter actinomycetemcomitans assessed as cutaneous injection-site reactions at 0.1 to 10 mg/kg, ip single dose measured after 1 week post pharmacotherapy; type: organism-based; settings: in vivo, 168 h; outline: as §4
Staphylococcus aureus [16] = assay: Antibiofilm activity against Staphylococcus aureus ATCC 6538 assessed as CFU counts at 50 ug/mL pretreated with HA for 24 hrs followed by organism inoculation measured after 24 hrs (reference value: 4.5 x 10^10CFU); type: functional; outline: as §1
[17] = tested on: Aggregatibacter actinomycetemcomitans; assay: Antibiofilm activity against Aggregatibacter actinomycetemcomitans infected in jawbone peri-implant osteomyelitis Sprague-Dawley rat model assessed as reduction in bacterial count in bone at 0.1 to 1 mg/kg, ip single dose measured after 1 week post pharmacotherapy; type: functional, organism-based; outline: as §3
Staphylococcus aureus [18] = assay: Bactericidal activity against methicillin-resistant Staphylococcus aureus MR4-CIPS planktonic cells assessed as reduction in bacterial growth at 7.8 ug/ml after 24 hrs by time kill assay relative to control; type: functional; set-up: scale not given: the % may be the effect or the level left
Outline: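 Time-kill per CLSI on planktonic cultures, set up as the microdilution assay: 1 × 10^5 CFU/mL, 37 °C with shaking. A580 is read at 0, 1, 2, 4, 8, 16 and 24 h, and growth is expressed relative to untreated medium + microbes control. Concentrations are parent-antibiotic equivalents.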

Pseudomonas aeruginosa = assay: Bactericidal activity against Pseudomonas aeruginosa ATCC 15442 biofilm using polystyrene as substrate assessed as reduction in colony forming units at 0.24 to 125 ug/ml after 24 hrs; type: functional
Outline: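 Biofilms were started from a 1 McFarland suspension, allowed to adhere 4 h at 37 °C on HA discs or polystyrene well bottoms, then rinsed. They were exposed 24 h at 37 °C to TSB containing 0.24–125 mg/L compound. Cells were detached in 0.5% saponin by 1 min vortexing, serially diluted and plated on Columbia (S. aureus) or MacConkey (P. aeruginosa) agar, 37 °C, 24 h. Read-out was mean CFU/mm² ± SEM; HA area was measured by X-ray tomography.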

Staphylococcus aureus [19] = assay: Potency index, ratio of ciprofloxacin bactericidal concentration to compound bactericidal concentration for Staphylococcus aureus ATCC 6538; type: functional

How did the Activity (Staphylococcus aureus [1]) turn out when O=C(O)c1cn(C2CC2)c2cc(N3CCN(C(=O)Oc4ccc(CC(P(=O)(O)O)P(=O)(O)O)cc4)CC3)c(F)cc2c1=O was run?
The Activity was “Active”.

What about the Activity (Staphylococcus aureus [2]) of the same molecule?
The Activity was 7.1 ×10¹⁰ CFU.

And the Activity (Hydroxyapatite)?
The Activity was “Active”.

What about the Activity (Staphylococcus aureus [3]) of the same molecule?
The Activity was 50%.

What about the MIC (Staphylococcus aureus [4]) of the same molecule?
Its MIC is 0.49 µg/mL (≈ 0.766 µM).

And the Activity [5]?
Its Activity is “Active”.

What about the Activity (Staphylococcus aureus [6]) of the same molecule?
Its Activity is “Active”.

And the Activity [7]?
Its Activity is “Active”.

What about the MIC (Staphylococcus aureus [8]) of the same molecule?
The MIC was 7.8 µg/mL (≈ 12.2 µM).

What about the MIC (Staphylococcus aureus [9]) of the same molecule?
Its MIC is 3.9 µg/mL (≈ 6.1 µM).

What about the MIC (Staphylococcus aureus [10]) of the same molecule?
Its MIC is 3.9 µg/mL (≈ 6.1 µM).

And the Activity (Staphylococcus aureus [11])?
Its Activity is “Active”.

And the MIC (Staphylococcus aureus [12])?
Its MIC is 1.9 µg/mL (≈ 2.97 µM).

What about the Activity (Rattus norvegicus [13]) of the same molecule?
Its Activity is “Non-Toxic”.

And the MIC50 (Staphylococcus aureus [14])?
Its MIC50 is 7.81 µg/mL (≈ 12.2 µM).

And the MIC90 (Staphylococcus aureus [14])?
Its MIC90 is 31.2 µg/mL (≈ 48.9 µM).

And the Activity (Rattus norvegicus [15])?
Its Activity is “Non-Toxic”.

What about the Activity (Staphylococcus aureus [16]) of the same molecule?
Its Activity is “Active”.

And the Activity [17]?
Its Activity is “Active”.

What about the Activity (Staphylococcus aureus [18]) of the same molecule?
Its Activity is 50%.

What about the Activity (Pseudomonas aeruginosa) of the same molecule?
The Activity was “inactive”.

And the Ratio (Staphylococcus aureus [19])?
The Ratio was 20.
